Data published in ChEMBL document CHEMBL1148262, “Stability studies of C-4',6' acetal benzylmaltosides synthesized as inhibitors of smooth muscle cell proliferation” (Bioorg Med Chem Lett, 2004).
pIC50: −log10 of the molar value.

How the values were obtained:
[1] = Half-life of compound at a pH of 4.5 was determined; type: ADME; conditions: pH 4.5
[2] = Half-life of compound at a pH of 2.5 was determined; type: ADME; conditions: pH 2.5
[3] = Stability of compound determined in medium mimicking stomach as percent remaining at 18-20 hr at a pH of 1; type: ADME; conditions: pH 1
[4] = Half-life of compound at a pH of 1.4 was determined; type: ADME; conditions: pH 1.4
[5] = Half-life of compound at a pH of 3 was determined; type: ADME; conditions: pH 3
[6] = test system: HASMC; test: Concentration inducing 50% inhibition of Human aortic smooth muscle cell (HASMC) proliferation; type: functional, cell-based
Outline: (§1)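 HASMC or HAEC from passage 3–6, grown to 70–80% confluence in 24-well plates, then held 24–48 h without serum or growth factors to make them quiescent. Restimulated with serum or growth factor for 24 h with 0.5 µCi/mL ³H-thymidine. Compounds were added from 50% ethanol stock at 1–100 µM. TCA-precipitable counts were measured in triplicate, as percent of stimulated control, and IC50 was derived.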

[7] = Half-life of compound at a pH of 4 was determined; type: ADME; conditions: pH 4
[8] = Half-life of compound at a pH of 3.5 was determined; type: ADME; conditions: pH 3.5
[9] = Half-life of compound at a pH of 1 was determined; type: ADME; conditions: pH 1
[10] = Half-life of compound at a pH of 1.9 was determined; type: ADME; conditions: pH 1.9
[11] = Concentration inducing 50% inhibition of human aortic endothelial cell (HAEC) proliferation; type: functional, cell-based; outline: as §1
[12] = Percent degradation of compound at a pH of 1 over a 18 hr period; type: ADME; conditions: pH 1; read-out: Degradation
[13] = test system: Rattus norvegicus; test: In vivo percent reduction in intimal thickening rat balloon injury model at a dose of 100 mg/kg; Range is 18-39 %; type: functional

SMILES	half-life [1] [h]	half-life [2] [h]	Remaining [3] [%]	half-life [4] [h]	half-life [5] [h]	pIC50 [6]	half-life [7] [h]	half-life [8] [h]	half-life [9] [h]	half-life [10] [h]	pIC50 [11]	degraded at 18 h [12] [%]	Reduction [13] [%]
CC(=O)Nc1cc(CO[C@@H]2O[C@@H](COC(=O)c3ccccc3)[C@H](O[C@H]3OC4CO[C@@H](C(C)C)OC4[C@H](O)[C@@H]3O)[C@H](O)[C@@H]2O)ccc1Cl (stereo not given in full)	> 20	> 20	53	> 20	> 20	8.52	> 20	> 20	> 20	> 20			
CC[C@@H]1OCC2O[C@H](O[C@@H]3[C@H](O)[C@H](O)[C@H](OCc4ccc(Cl)c(NC(C)=O)c4)O[C@H]3COC(=O)c3ccccc3)[C@@H](O)[C@@H](O)C2O1 (stereo not given in full)	> 20	> 20	52	> 20	> 20	7.43	> 20	> 20	> 20	> 20	6.63		
CC(=O)Nc1cc(CO[C@@H]2O[C@@H](COC(=O)c3ccccc3)[C@H](O[C@H]3OC4CO[C@@H](c5ccc([N+](=O)[O-])cc5)OC4[C@H](O)[C@@H]3O)[C@H](O)[C@@H]2O)ccc1Cl (stereo not given in full)						8.52					6.43		
CC(=O)Nc1cc(CO[C@@H]2O[C@@H](COC(=O)c3ccccc3)[C@H](O[C@H]3OC4CO[C@@H](c5ccc(Cl)cc5)OC4[C@H](O)[C@@H]3O)[C@H](O)[C@@H]2O)ccc1Cl (stereo not given in full)	> 20	> 20	0	4	> 20	7.64	> 20	> 20	1.7	13.3	6.49		
CC(=O)Nc1cc(CO[C@@H]2O[C@@H](COC(=O)c3ccccc3)[C@H](O[C@H]3OC4CO[C@@H](Cc5ccccc5)OC4[C@H](O)[C@@H]3O)[C@H](O)[C@@H]2O)ccc1Cl (stereo not given in full)	> 20	> 20	94	> 20	> 20	7.46	> 20	> 20	> 20	> 20			
CC(=O)Nc1cc(CO[C@@H]2O[C@@H](COC(=O)c3ccccc3)[C@H](O[C@H]3OC4CO[C@@H](c5ccncc5)OC4[C@H](O)[C@@H]3O)[C@H](O)[C@@H]2O)ccc1Cl (stereo not given in full)	> 20	> 20	97	> 20	> 20	8.52	> 20	> 20	> 20	> 20			
CC(=O)Nc1cc(CO[C@@H]2O[C@@H](COC(=O)c3ccccc3)[C@H](O[C@H]3O[C@@H](CO)[C@@H](O)[C@H](O)[C@@H]3O)[C@H](O)[C@@H]2O)ccc1Cl						4.46							
CC(=O)Nc1cc(CO[C@@H]2O[C@@H](COC(=O)c3ccccc3)[C@H](O[C@H]3OC4CO[C@@H](c5ccccc5)OC4[C@H](O)[C@@H]3O)[C@H](O)[C@@H]2O)ccc1Cl (stereo not given in full)	> 20	13	0	2.3	> 20	7.70	> 20	> 20	1.9	4.2	6.03	100	39
CC(=O)Nc1cc(CO[C@@H]2O[C@@H](COC(=O)c3ccccc3)[C@H](O[C@H]3OC4CO[C@@H](C)OC4[C@H](O)[C@@H]3O)[C@H](O)[C@@H]2O)ccc1Cl (stereo not given in full)	> 20	> 20	68	> 20	> 20	6.99	> 20	> 20	> 20	> 20	6.59	32	
